Experimental data: ChEMBL document CHEMBL3763032, “Novel Small Molecule Inhibitors of Choline Kinase Identified by Fragment-Based Drug Discovery” (J Med Chem, 2016)
Activity calls are given as the source filed them. No cut-off for these calls is given here.

Columns and labels:
[1] = biological target: T1, Choline kinase alpha (Homo sapiens, UniProt P35790)
Target sequence in this assay (P35790 whole entry): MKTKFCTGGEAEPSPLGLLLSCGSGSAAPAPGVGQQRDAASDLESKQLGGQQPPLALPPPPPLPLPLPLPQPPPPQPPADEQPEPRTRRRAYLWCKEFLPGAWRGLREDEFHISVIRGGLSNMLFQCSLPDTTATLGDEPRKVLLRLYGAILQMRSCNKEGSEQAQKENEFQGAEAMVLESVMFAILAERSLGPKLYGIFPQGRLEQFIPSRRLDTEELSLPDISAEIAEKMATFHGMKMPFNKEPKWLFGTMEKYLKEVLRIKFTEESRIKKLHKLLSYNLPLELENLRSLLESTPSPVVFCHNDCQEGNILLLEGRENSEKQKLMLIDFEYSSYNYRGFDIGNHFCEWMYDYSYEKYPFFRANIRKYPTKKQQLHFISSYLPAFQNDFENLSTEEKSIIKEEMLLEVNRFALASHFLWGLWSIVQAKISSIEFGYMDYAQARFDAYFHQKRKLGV

[2] = biological target: T1, Choline kinase alpha; remark: listed apart in the source
Target sequence in this assay (P35790 whole entry): as above

[3] = biological target: T1, Choline kinase alpha; remark: listed apart in the source
Target sequence in this assay (P35790 whole entry, looked up): as the sequence (P35790 whole entry) above

[4] = biological target: Carbonic anhydrase 2 (Homo sapiens, UniProt P00918); test: Binding affinity to carbonic anhydrase2 (unknown origin) by surface plasmon resonance assay
Summary of the method: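 Carbonic anhydrase II, used as the reference surface, amine-coupled at a density similar to the ChoKα1 surface. 25 °C, 2-fold dilution series (fragments top at 300 μM). Single-step kinetics (Biacore) or FastStep (SensiQ). Kd from 1:1 binding model fits.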

[5] = tested on: MDA-MB-415; test: Induction of apoptosis in human MDA-MB-415 cells expressing ChoKalpha after 24 hrs by caspase-3/7 assay; assay type: functional, cell-based
Summary of the method: (§1)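 Cells exposed to compounds for 24 h, then caspase activity measured with the Apo-ONE homogeneous caspase-3/7 assay. Apoptosis expressed as a percentage of vehicle-treated cells, from one representative experiment.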

[6] = tested on: MDA-MB-415; test: Cytotoxicity against human MDA-MB-415 cells expressing ChoKalpha after 72 hrs by CyQuant cell proliferation assay; assay type: functional; conditions: for GI50: Homo sapiens, MDA-MB-415, 72 h
Summary of the method: (§2)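 Cells from ATCC, used within 6 months, grown in the supplier-recommended medium. Treated with compound or vehicle for 72 h, then read by CyQuant proliferation kit. GI50 determined after correcting for cell count at time zero, with growth plotted as percent of vehicle-treated cells. Mean ±SD from ≥2 separate experiments.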

[7] = Cytotoxicity against human MCF12A cells after 72 hrs by CyQuant cell proliferation assay; assay type: cell-based, MCF-12A; conditions: for GI50 at 72 h: MCF12A cells; for %max: mcf-12a, 72 h
Summary of the method: as §2

[8] = biological target: T1, Choline kinase alpha; test: Inhibition of ChoKalpha in human MDA-MB-468 cells assessed as reduction in phosphocholine level after 24 hrs by NMR analysis; assay type: cell-based
Target sequence in this assay (P35790 whole entry): as above

[9] = Induction of apoptosis in human MCF12A cells upto 40 uM after 24 hrs by caspase-3/7 assay; assay type: cell-based; conditions: mcf-12a
Summary of the method: as §1

[10] = Cytotoxicity against human MCF10A cells after 72 hrs by CyQuant cell proliferation assay; assay type: cell-based, MCF-10A; conditions: for GI50 at 72 h: MCF10A cells; for %max: mcf-10a, 72 h
Summary of the method: as §2

[11] = tested on: MDA-MB-468; test: Cytotoxicity against human MDA-MB-468 cells expressing ChoKalpha after 72 hrs by CyQuant cell proliferation assay; assay type: functional; conditions: for GI50: Homo sapiens, MDA-MB-468, 72 h
Summary of the method: as §2

[12] = tested on: MDA-MB-468; test: Cytotoxicity against human MDA-MB-468 cells after 72 hrs by MTT assay; assay type: functional, cell-based; conditions: MDA-MB-468, 72 h
[13] = Cytotoxicity against human MCF10A cells after 72 hrs by MTT assay; assay type: cell-based; conditions: MCF-10A
[14] = biological target: T1, Choline kinase alpha; test: Inhibition of recombinant human ChoKalpha using choline as substrate by ultraviolet spectroscopic assay
Summary of the method: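 Coupled ATP-regeneration assay with recombinant human ChoKα1 (N-terminal His tag, pET28a, >95% pure) at 10–50 nM monomer. A340 read over 10–30 min. Initial rates taken across 2-fold inhibitor dilutions and fitted to a dose–response model for IC50.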
Target sequence in this assay (P35790 whole entry): as above

[15] = biological target: T1, Choline kinase alpha; test: Reversible binding affinity to human N-terminal truncated ChoKalpha1 (75 to 457 residues) ChoKalpha1 by STD NMR analysis
Summary of the method: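 Saturation-transfer difference NMR primary screen. On-resonance irradiation was at 0.8 ppm and off-resonance at 30 ppm, with excitation-sculpting water suppression; 320 scans were averaged.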
Target sequence in this assay (P35790 whole entry, looked up): as the sequence (P35790 whole entry) above

[16] = biological target: T1, Choline kinase alpha; test: Inhibition of ChoKalpha in human MDA-MB-415 cells assessed as reduction in phosphocholine level after 24 hrs by NMR analysis; assay type: cell-based
Target sequence in this assay (P35790 whole entry): as above

[17] = Effect on phosphocholine level in human MCF12A cells after 24 hrs by NMR analysis; assay type: ADME, cell-based; conditions: mcf-12a
Summary of the method: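 Cells grown with increasing compound concentrations or vehicle (DMSO) for 24 h, then counted and checked for viability by Trypan blue exclusion. 5 ×10^6 viable cells washed twice in ice-cold d-PBS and extracted by vortexing 30 s in 6 mL ice-cold 100% methanol. Intracellular choline and phosphocholine quantified by NMR.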

Compound | IC50 [1] | Kd [2] | Ka [3] | further results
COc1ccc(-c2ccc(CN3CCCN(C)CC3)cc2)cc1 | 1.43 µM | 3.8 µM |  | 
CN1CCCN(Cc2ccc3ncccc3c2)CC1 | 3.9 µM | 4 µM |  | 
CN1CCCN(Cc2ccc(-c3ccc(CN4CCCN(C)CC4)cc3F)cc2)CC1 | 0.165 µM | 0.211 µM | 93000 M⁻¹ s⁻¹ | 
CN1CCCN(Cc2ccc(-c3ccc(C(=O)N4CCCN(C)CC4)cc3)cc2)CC1 | 0.251 µM | 0.195 µM |  | 
CN1CCCN(Cc2ccc(-c3ccc(CN4CCCN(C)CC4)cc3C#N)cc2)CC1 | 0.066 µM | 0.01 µM | 676000 M⁻¹ s⁻¹ | 
CN1CCNCC(Cc2ccc3ncccc3c2)C1 (configuration not stated) | 17.2 µM | 7 µM |  | 
CN1CCCN(Cc2ccc(-c3ccc(C(F)(F)F)cc3)cc2)CC1 | 2.6 µM | 4 µM |  | 
O=C(N1CCCCCC1)N1CCNCC1 | > 300 µM | 340 µM |  | Kd [4]: 1400 µM
CN1CCCN(Cc2ccc(-c3ccc(CN4CCCN(C)CC4)c(F)c3F)cc2)CC1 | 0.233 µM | 0.021 µM | 718000 M⁻¹ s⁻¹ | 
CN1CCCN(Cc2ccc(-c3ccc(CN4CCCN(C)CC4)cc3)cc2)CC1 | 0.457 µM | 0.382 µM | 94000 M⁻¹ s⁻¹ | Activity [5]: Active; %max [6]: 158%; GI50 [6]: 4 µM; GI50 at 72 h [7]: 31 µM; %max [7]: 64%; IC50 [8]: 2 µM; Activity [9]: Non-toxic; GI50 at 72 h [10]: 27 µM; %max [10]: 77%; %max [11]: 163%; GI50 [11]: 9 µM
CN1CCCN(Cc2ccc(-c3ccc(N4CCN(C)CC4)cc3)cc2)CC1 | 1.3 µM | 0.769 µM |  | 
CN1CCCN(Cc2ccc(-c3cc(F)c(CN4CCCN(C)CC4)c(F)c3)cc2)CC1 | 0.255 µM | 0.259 µM | 125000 M⁻¹ s⁻¹ | 
CN(c1ccc(Cl)cc1)c1cc[n+](Cc2ccc(-c3ccc(C[n+]4ccc(N(C)c5ccc(Cl)cc5)c5ccccc54)cc3)cc2)c2ccccc12 [RSM-932A] |  |  |  | IC50 [12]: 2.4 µM; IC50 [13]: 7.1 µM
CN1CCCN(Cc2ccc(-c3ccc(CN4CCCN(C)CC4)c(Cl)c3)cc2)CC1 | 0.268 µM | 0.088 µM | 235000 M⁻¹ s⁻¹ | 
CN1CCCN(Cc2ccc(CN)cc2)CC1 | 87 µM | 132 µM |  | Kd [4]: 490 µM
O[C@](CCc1ccccc1OC1CCOCC1)(c1ccccc1)C1CN2CCC1CC2 (some centres not stated) |  |  |  | IC50 [14]: 0.02 µM
Nc1cc(C(F)(F)F)ncn1 | > 300 µM | 630 µM |  | Kd [4]: 670 µM
CN1CCCN(Cc2ccc(-c3ccccc3)cc2)CC1 | 1.48 µM | 3.7 µM |  | 
CN1CCCN(Cc2ccc3ccccc3c2)CC1 | 2.6 µM | 4.3 µM |  | 
COC(=O)c1ccc(-c2ccc(CN3CCCN(C)CC3)cc2)cc1 | 4.95 µM | 2.4 µM |  | 
Cc1cc(O)cc(C)c1C#N |  |  |  | Activity [15]: Active
CN1CCCN(Cc2ccc(-c3ccc(CN4CCCN(C)CC4)cc3C#N)c(F)c2)CC1 | 0.085 µM | 0.099 µM | 112000 M⁻¹ s⁻¹ | Activity [5]: Active; %max [6]: 189%; GI50 [6]: 2 µM; IC50 [16]: 0.75 µM; GI50 at 72 h [7]: > 40 µM; %max [7]: 51%; Activity [9]: Non-toxic; Activity [17]: Non-toxic; GI50 at 72 h [10]: 18 µM; %max [10]: 99%; %max [11]: 139%; GI50 [11]: 7 µM
CN1CCCN(c2ccc(CO)cc2)CC1 | > 2000 µM | 194 µM |  | 
